Laboratory results published in ChEMBL document CHEMBL1122744, “2-Chloroethyl (methylsulfonyl)methanesulfonate and related (methylsulfonyl)methanesulfonates. Antineoplastic activity in vivo” (J Med Chem, 1984).
Several values for one entry are separate records, joined by “and”; a condition that tells them apart may be missing. Identical values can stand only once.

Assays:
[1] = system: Mus musculus; experiment: Change in weight by day 5, obtained by subtracting treated groups of animals minus control groups of animals at dose 100 mg/kg in exp1.; type: functional
Outline: (§1)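 Mice were inoculated ip with 10^6 P388 leukemia cells on day 0, when treated and control mice weighed 19–22 g. Treatment was given ip once daily on days 1–5, within about 5 min of preparing the solution or suspension. Groups of six (occasionally five) were treated, with 30 untreated inoculated mice as controls. The day-5 weight change is the mean treated change minus the mean control change.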

[2] = system: Mus musculus; experiment: Change in weight by day 5, obtained by subtracting treated groups of animals minus control groups of animals at dose 25 mg/kg in exp1.; type: functional; outline: as §1
[3] = system: Mus musculus; experiment: Mortality by day 5 expressed as number of mice died to the total treated at dose 100 mg/kg in exp1; 2/6; type: ADME, organism-based; design: dose 100 mg/kg; settings: in vivo
[4] = system: Mus musculus; experiment: Median survival time of the treated control groups, in which there are no 30-day survivors at dose 100 mg/kg in exp1; type: functional
[5] = system: Mus musculus; experiment: Median survival time of the treated control groups, in which there are no 30-day survivors at dose 25 mg/kg in exp1; type: functional
[6] = system: Mus musculus; experiment: Mortality by day 5 expressed as number of mice died to the total treated at dose 25 mg/kg in exp1; 0/6; type: ADME, organism-based; design: dose 25 mg/kg; settings: in vivo
[7] = system: Mus musculus; experiment: Mortality by day 5 expressed as number of mice died to the total treated at dose 50 mg/kg in exp1; 0/6; type: ADME, organism-based; design: dose 50 mg/kg; settings: in vivo
[8] = system: Mus musculus; experiment: Median survival time of the treated control groups, in which there are no 30-day survivors at dose 50 mg/kg in exp1; type: functional
[9] = system: Mus musculus; experiment: Median survival time of the untreated control groups, in which there are no 30-day survivors at dose 25 mg/kg in exp1; type: functional
[10] = system: Mus musculus; experiment: Median survival time of the untreated control groups, in which there are no 30-day survivors at dose 50 mg/kg in exp1; type: functional
[11] = system: Mus musculus; experiment: Median survival time of the untreated control groups, in which there are no 30-day survivors at dose 100 mg/kg in exp1; type: functional
[12] = Ratio of median survival times for non-survivors at dose 100 mg/kg in exp1; type: functional; design: unit: %
Outline: (§2)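 Mice were inoculated ip with 10^6 P388 leukemia cells on day 0. Groups of six (occasionally five) were dosed ip qd on days 1–5 with fresh suspensions; 30 mice served as untreated controls. Deaths were recorded daily up to day 60. T/C% compares the median survival of treated non-survivors (<60 days) with the control median. Medians used grouped data when there were no 30-day survivors, otherwise ungrouped data. t = toxic.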

[13] = Ratio of median survival times for non-survivors at dose 50 mg/kg in exp1; type: functional; design: unit: %; outline: as §2
[14] = system: Mus musculus; experiment: Mortality by day 5 expressed as number of mice died to the total treated at dose 100 mg/kg in exp1; 6/6; type: ADME, organism-based; design: dose 100 mg/kg; settings: in vivo
[15] = system: Mus musculus; experiment: Change in weight by day 5, obtained by subtracting treated groups of animals minus control groups of animals at dose 200 mg/kg in exp1.; type: functional; settings: 200 mg/kg; outline: as §1
[16] = system: Mus musculus; experiment: Change in weight by day 5, obtained by subtracting treated groups of animals minus control groups of animals at dose 100 mg/kg in exp2; type: functional; outline: as §1
[17] = system: Mus musculus; experiment: Change in weight by day 5, obtained by subtracting treated groups of animals minus control groups of animals at dose 150 mg/kg in exp2; type: functional; outline: as §1
[18] = system: Mus musculus; experiment: Change in weight by day 5, obtained by subtracting treated groups of animals minus control groups of animals at dose 50 mg/kg in exp1.; type: functional; outline: as §1
[19] = system: Mus musculus; experiment: Change in weight by day 5, obtained by subtracting treated groups of animals minus control groups of animals at dose 50 mg/kg in exp2; type: functional; outline: as §1
[20] = system: Mus musculus; experiment: Mortality by day 5 expressed as number of mice died to the total treated at dose 100 mg/kg in exp1; 0/6; type: ADME, organism-based; design: dose 100 mg/kg; settings: in vivo
[21] = system: Mus musculus; experiment: Mortality by day 5 expressed as number of mice died to the total treated at dose 100 mg/kg in exp2; 0/6; type: ADME, organism-based; design: dose 100 mg/kg; settings: in vivo
[22] = system: Mus musculus; experiment: Mortality by day 5 expressed as number of mice died to the total treated at dose 150 mg/kg in exp2; 0/6; type: ADME, organism-based; design: dose 150 mg/kg; settings: in vivo
[23] = system: Mus musculus; experiment: Median survival time of the treated control groups, in which there are no 30-day survivors at dose 150 mg/kg in exp2; type: functional
[24] = system: Mus musculus; experiment: Median survival time of the treated control groups, in which there are no 30-day survivors at dose 200 mg/kg in exp1; type: functional
[25] = system: Mus musculus; experiment: Median survival time of the treated control groups, in which there are no 30-day survivors at dose 100 mg/kg in exp2; type: functional
[26] = system: Mus musculus; experiment: Mortality by day 5 expressed as number of mice died to the total treated at dose 200 mg/kg in exp1; 0/6; type: ADME, organism-based; design: dose 200 mg/kg; settings: in vivo
[27] = system: Mus musculus; experiment: Median survival time of the treated control groups, in which there are no 30-day survivors at dose 50 mg/kg in exp2; type: functional
[28] = system: Mus musculus; experiment: Median survival time of the untreated control groups, in which there are no 30-day survivors at dose 100 mg/kg in exp2; type: functional
[29] = system: Mus musculus; experiment: Median survival time of the untreated control groups, in which there are no 30-day survivors at dose 150 mg/kg in exp2; type: functional
[30] = system: Mus musculus; experiment: Median survival time of the untreated control groups, in which there are no 30-day survivors at dose 200 mg/kg in exp1; type: functional
[31] = Ratio of median survival times for non-survivors at dose 50 mg/kg in exp2; type: functional; outline: as §2
[32] = Ratio of median survival times for non-survivors at dose 100 mg/kg in exp2; type: functional; outline: as §2
[33] = Ratio of median survival times for non-survivors at dose 150 mg/kg in exp2; type: functional; outline: as §2
[34] = Ratio of median survival times for non-survivors at dose 200 mg/kg in exp1; t= toxic; type: ADME, organism-based; design: dose 200 mg/kg; settings: in vivo; outline: as §2
[35] = system: Mus musculus; experiment: Change in weight by day 5, obtained by subtracting treated groups of animals minus control groups of animals at dose 6 mg/kg in exp2; type: functional
Outline: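 Mice were inoculated ip with 10^6 P388 leukemia cells on day 0 and weighed 19–22 g that day. Compound was given ip once daily on days 1–5, within about 5 min of preparing the solution or suspension, to groups of six (occasionally five). Thirty inoculated untreated mice served as controls. The value is the average weight change of treated mice minus that of controls on day 5.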

[36] = system: Mus musculus; experiment: Change in weight by day 5, obtained by subtracting treated groups of animals minus control groups of animals at dose 12 mg/kg in exp2; type: functional; outline: as §1
[37] = system: Mus musculus; experiment: Change in weight by day 5, obtained by subtracting treated groups of animals minus control groups of animals at dose 25 mg/kg in exp2; type: functional; outline: as §1
[38] = system: Mus musculus; experiment: Median survival time of the treated control groups, in which there are no 30-day survivors at dose 12 mg/kg in exp2; type: functional; settings: 12 mg/kg
[39] = system: Mus musculus; experiment: Mortality by day 5 expressed as number of mice died to the total treated at dose 6 mg/kg in exp2; 0/6; type: ADME, organism-based; design: dose 6 mg/kg; settings: in vivo
[40] = system: Mus musculus; experiment: Mortality by day 5 expressed as number of mice died to the total treated at dose 200 mg/kg in exp1; 5/6; type: ADME, organism-based; design: dose 200 mg/kg; settings: in vivo
[41] = system: Mus musculus; experiment: Mortality by day 5 expressed as number of mice died to the total treated at dose 25 mg/kg in exp1; 2/6; type: ADME, organism-based; design: dose 25 mg/kg; settings: in vivo
[42] = system: Mus musculus; experiment: Mortality by day 5 expressed as number of mice died to the total treated at dose 25 mg/kg in exp2; 0/6; type: ADME, organism-based; design: dose 25 mg/kg; settings: in vivo
[43] = system: Mus musculus; experiment: Mortality by day 5 expressed as number of mice died to the total treated at dose 50 mg/kg in exp1; 6/6; type: ADME, organism-based; design: dose 50 mg/kg; settings: in vivo
[44] = system: Mus musculus; experiment: Median survival time of the treated control groups, in which there are no 30-day survivors at dose 25 mg/kg in exp1*-based on the four of six that survived bryond 5th day; type: functional
[45] = system: Mus musculus; experiment: Median survival time of the treated control groups, in which there are no 30-day survivors at dose 25 mg/kg in exp2; type: functional
[46] = system: Mus musculus; experiment: Median survival time of the untreated control groups, in which there are no 30-day survivors at dose 12 mg/kg in exp2; type: functional
[47] = Ratio of number of 60-day survivors to the total treated mice at dose 25 mg/kg in exp1; 0/6; type: functional
[48] = Ratio of number of 60-day survivors to the total treated mice at dose 25 mg/kg in exp2; 1/6; type: functional
[49] = Ratio of number of 60-day survivors to the total treated mice at dose 25 mg/kg in exp2; 2/6; type: functional
[50] = Ratio of median survival times for non-survivors at dose 50 mg/kg in exp1; t= toxic; type: ADME, organism-based; design: dose 50 mg/kg; settings: in vivo
[51] = Ratio of number of 30-day survivors to the total treated mice at dose 25 mg/kg in exp1; 2/6; type: functional
[52] = Ratio of number of 30-day survivors to the total treated mice at dose 25 mg/kg in exp2; 3/6; type: functional
[53] = system: Mus musculus; experiment: Median survival time of the untreated control groups, in which there are no 30-day survivors at dose 25 mg/kg in exp2; type: functional
[54] = Ratio of median survival times for non-survivors at dose 100 mg/kg in exp1; t=toxic; type: ADME, organism-based; design: dose 100 mg/kg; settings: in vivo; outline: as §2
[55] = Ratio of median survival times for non-survivors at dose 12 mg/kg in exp2; type: functional; settings: 12 mg/kg; outline: as §2
[56] = Ratio of median survival times for non-survivors at dose 25 mg/kg in exp1*-based on the four of six that survived bryond 5th day; type: functional
[57] = Ratio of median survival times for non-survivors at dose 25 mg/kg in exp2; type: functional; outline: as §2

CS(=O)(=O)OCCBr
Change in weight [1]: -3 | Change in weight [2]: -0.7 | Mortality [3]: 2 | Median survival time [4]: 11.8 | Median survival time [5]: 12 | Mortality [6]: 0 | Mortality [7]: 0 | Median survival time [8]: 12.3 | Median survival time [9]: 11.1 | Median survival time [10]: 11.1 | Median survival time [11]: 11.1 | Ratio [12]: 106 | Ratio [13]: 110 | Mortality [14]: 6

CCOS(=O)(=O)CS(C)(=O)=O
Change in weight [15]: -5 and -3.4 | Change in weight [16]: -4.3 | Change in weight [17]: -5.4 | Change in weight [18]: -1.4 | Change in weight [19]: -1.8 | Mortality [20]: 0 | Mortality [21]: 0 | Mortality [22]: 0 | Median survival time [23]: 11 | Median survival time [24]: 6.9 | Median survival time [4]: 18 | Median survival time [25]: 17.9 | Mortality [26]: 0 | Mortality [7]: 0 | Median survival time [8]: 13.3 | Median survival time [27]: 14 | Median survival time [10]: 11.2 | Median survival time [11]: 11.2 | Median survival time [28]: 10.5 | Median survival time [29]: 10.5 | Median survival time [30]: 11.2 | Ratio [31]: 133 | Ratio [32]: 170 | Ratio [33]: 104 | Ratio [34]: Toxic | Ratio [12]: 160 | Ratio [13]: 118

CS(=O)(=O)CS(=O)(=O)OCCF
Change in weight [35]: -1.8 | Change in weight [36]: -3.7 | Change in weight [2]: -4.3 | Change in weight [37]: -5.6 | Change in weight [19]: -4.8 | Median survival time [38]: 19.8 and 15 | Mortality [39]: 0 | Mortality [40]: 5 | Mortality [41]: 2 | Mortality [42]: 0 | Mortality [43]: 6 | Median survival time [44]: 31 | Median survival time [45]: 30 | Median survival time [9]: 11.2 | Median survival time [10]: 11.2 | Median survival time [11]: 11.2 | Median survival time [46]: 10.5 | Ratio [47]: 0 | Ratio [48]: 1 | Ratio [49]: 2 | Ratio [50]: Toxic | Ratio [51]: 2 | Ratio [52]: 3 | Median survival time [53]: 10.5 | Ratio [54]: Toxic | Ratio [55]: 188 and 142 | Ratio [56]: 277 | Ratio [57]: 286 | Mortality [14]: 6
